Converted amounts (≈) assume the structure as drawn.
Assays:
Candida albicans [1] = assay: Antifungal activity against 10^7 cells/ml Candida albicans ATCC 90028 planktonic cells by XTT reduction assay; type: functional
Outline: (§1)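 High-density planktonic suspensions (10^7 or 10^8 cells/ml) added to serially double-diluted drugs as in the NCCLS setup, run in parallel in RPMI 1640 + 2% glucose and YNB + 100 mM glucose. Viability read by XTT (1 mg/ml) with menadione (0.4 mM stock, 5:1), 3 h dark at 37°C, A490 minus blank wells. MIC50 = lowest concentration giving 50% reduction versus drug-free control.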

Candida albicans [2] = assay: Antifungal activity against 10^7 cells/ml wild-type Candida albicans BF-1 planktonic cells by XTT reduction assay; type: functional; outline: as §1
Candida albicans [3] = assay: Antifungal activity against 10^8 cells/ml Candida albicans ATCC 90028 planktonic cells by XTT reduction assay; type: functional; outline: as §1
Candida albicans [4] = assay: Antifungal activity against 10^8 cells/ml wild-type Candida albicans BF-1 planktonic cells by XTT reduction assay; type: functional
Outline: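 Planktonic suspensions at 1 × 10^8 cells/ml added to twofold serial drug dilutions in 96-well plates (NCCLS format). Run in parallel in RPMI 1640 + 2% glucose and YNB + 100 mM glucose. Readout by XTT reduction: XTT–menadione in PBS, 3 h at 37°C in the dark, A490 minus blank. MIC50 is 50% reduction vs drug-free control.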

Candida albicans [5] = assay: Antifungal activity against 24 hrs cultures of 10^7 cells/ml Candida albicans ATCC 90028 biofilms by XTT reduction assay; type: functional; details: ATCC 90028, 24 h
Outline: (§2)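 Washed late-exponential cells at 1 × 10^7 cells/ml in YNB + 100 mM glucose were adhered 1.5 h at 37°C with shaking at 75 rpm, washed, then grown 24 or 48 h at 37°C, 75 rpm. Biofilms were washed and exposed 24 or 48 h at 37°C to twofold dilutions in RPMI + 2% glucose. Read by XTT at A490. MIC50 is 50% reduction vs drug-free control. Three experiments, four replicates.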

Candida albicans [6] = assay: Antifungal activity against 24 hrs cultures of 10^7 cells/ml wild-type Candida albicans BF-1 biofilms by XTT reduction assay; type: functional; details: BF-1, 24 h; outline: as §2
Candida albicans [7] = assay: Antifungal activity against 10^3 cells/ml Candida albicans SC5314 by NCCLS method; type: functional
Outline: (§3)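 Planktonic broth microdilution per NCCLS (CLSI): inoculum from 24-h SDA cultures adjusted to 0.5 McFarland at 520 nm, diluted in RPMI 1640 to about 0.5 × 10^3 to 2.5 × 10^3 cells/ml. Cells exposed to twofold drug dilutions, incubated 35°C for 48 h, then MIC read. Three separate occasions.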

Candida albicans [8] = assay: Antifungal activity against 10^8 cells/ml Candida albicans SC5314 planktonic cells by XTT reduction assay; type: functional; outline: as §1
Candida albicans [9] = assay: Antifungal activity against 24 hrs cultures of 10^7 cells/ml Candida albicans SC5314 biofilms by XTT reduction assay; type: functional; details: SC5314, 24 h; outline: as §2
Candida albicans [10] = assay: Antifungal activity against 24 hrs cultures of 10^7 cells/ml Candida albicans ATCC 90028 planktonic cells by XTT reduction method; type: functional; details: ATCC 90028, 24 h
Outline: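 Standard 1 × 10^7 cells/ml suspension in YNB + 100 mM glucose propagated planktonically 24 h alongside age-matched biofilms, then exposed to twofold drug dilutions. Metabolic activity read by XTT–menadione reduction, 3 h dark, 37°C, A490 background-subtracted. MIC50 is the 50% reduction point versus drug-free control.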

Candida albicans [11] = assay: Antifungal activity against 24 hrs cultures of 10^7 cells/ml Candida albicans BF-1 planktonic cells by XTT reduction method; type: functional; details: BF-1, 24 h
Outline: (§4)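 Age-matched planktonic cultures were grown from the same 1 × 10^7 cells/ml YNB + 100 mM glucose suspension under the biofilm conditions for 24 or 48 h. They were tested against twofold drug dilutions by XTT reduction (3 h at 37°C in the dark, A490 minus blank). MIC50 is 50% reduction vs drug-free control.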

Candida albicans [12] = assay: Antifungal activity against 48 hrs cultures of 10^7 cells/ml Candida albicans ATCC 90028 planktonic cells by XTT reduction method; type: functional; details: ATCC 90028, 48 h; outline: as §4
Candida albicans [13] = assay: Antifungal activity against 48 hrs cultures of 10^7 cells/ml Candida albicans BF-1 planktonic cells by XTT reduction method; type: functional; details: BF-1, 48 h; outline: as §4
Candida albicans [14] = assay: Antifungal activity against 24 hrs cultures of 10^7 cells/ml Candida albicans ATCC 90028 biofilms by XTT reduction method; type: functional; details: ATCC 90028, 24 h; outline: as §2
Candida albicans [15] = assay: Antifungal activity against 24 hrs cultures of 10^7 cells/ml Candida albicans BF-1 biofilms by XTT reduction method; type: functional; details: BF-1, 24 h; outline: as §2
Candida albicans [16] = assay: Antifungal activity against 48 hrs cultures of 10^7 cells/ml Candida albicans ATCC 90028 biofilms by XTT reduction method; type: functional; details: ATCC 90028, 48 h; outline: as §2
Candida albicans [17] = assay: Antifungal activity against 48 hrs cultures of 10^7 cells/ml Candida albicans BF-1 biofilms by XTT reduction method; type: functional; details: BF-1, 48 h; outline: as §2
Candida albicans [18] = assay: Antifungal activity against 24 hrs cultures of 10^7 cells/ml biofilm-derived Candida albicans ATCC 90028 planktonic cells hrs by XTT reduction method; type: functional; details: ATCC 90028, 24 h
Outline: (§5)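 Biofilms grown from 1 × 10^7 cells/ml (YNB + 100 mM glucose, 1.5 h adherence, 37°C, 75 rpm) for 24 or 48 h, washed, scraped and moved to wells of serially double-diluted drugs. Incubated with drug 24 or 48 h, then XTT–menadione read at 490 nm. MIC50 = 50% reduction versus drug-free control.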

Candida albicans [19] = assay: Antifungal activity against 24 hrs cultures of 10^7 cells/ml biofilm-derived Candida albicans BF-1 planktonic cells hrs by XTT reduction method; type: functional; details: BF-1, 24 h
Outline: (§6)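 Biofilms grown 24 or 48 h from 1 × 10^7 cells/ml were washed, scraped and transferred into plates of twofold serially diluted drugs. They were incubated 24 or 48 h. MIC was read by XTT reduction (3 h at 37°C in the dark, A490 minus blank) as 50% reduction vs drug-free control.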

Candida albicans [20] = assay: Antifungal activity against 48 hrs cultures of 10^7 cells/ml biofilm-derived Candida albicans ATCC 90028 planktonic cells hrs by XTT reduction method; type: functional; details: ATCC 90028, 48 h; outline: as §6
Candida albicans [21] = assay: Antifungal activity against 48 hrs cultures of 10^7 cells/ml biofilm-derived Candida albicans BF-1 planktonic cells hrs by XTT reduction method; type: functional; details: BF-1, 48 h; outline: as §5
Candida albicans [22] = assay: Ratio of MIC for 10^8 cells/ml wild-type Candida albicans BF-1 to MIC for 10^7 cells/ml wild-type Candida albicans BF-1 grown as planktonic cells; type: functional; outline: as §1
Candida albicans [23] = assay: Antifungal activity against 10^3 cells/ml Candida albicans ATCC 90028 by NCCLS method; type: functional; outline: as §3
Candida albicans [24] = assay: Antifungal activity against 10^3 cells/ml wild-type Candida albicans BF-1 by NCCLS method; type: functional; outline: as §3
Candida albicans [25] = assay: Antifungal activity against 10^5 cells/ml Candida albicans ATCC 90028 by EUCAST method; type: functional
Outline: (§7)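 EUCAST AFST planktonic broth microdilution: RPMI 1640 plus 2% glucose, inoculum 0.5 × 10^5 to 2.5 × 10^5 cells/ml, twofold drug dilutions. Performed on three different occasions.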

Candida albicans [26] = assay: Antifungal activity against 10^5 cells/ml wild-type Candida albicans BF-1 by EUCAST method; type: functional; outline: as §7
Candida albicans [27] = assay: Antifungal activity against 48 hrs cultures of 10^8 cells/ml Candida albicans ATCC 90028 biofilms by XTT reduction assay; details: ATCC 90028, 48 h
Candida albicans [28] = assay: Antifungal activity against 48 hrs cultures of 10^8 cells/ml wild-type Candida albicans BF-1 biofilms by XTT reduction assay; details: BF-1, 48 h

SMILES | MIC (Candida albicans [1]) | MIC (Candida albicans [2]) | MIC (Candida albicans [3]) | MIC (Candida albicans [4]) | MIC (Candida albicans [5]) | MIC (Candida albicans [6]) | MIC (Candida albicans [7]) | MIC (Candida albicans [8]) | MIC (Candida albicans [9]) | MIC (Candida albicans [10]) | MIC (Candida albicans [11]) | MIC (Candida albicans [12]) | MIC (Candida albicans [13]) | MIC (Candida albicans [14]) | MIC (Candida albicans [15]) | MIC (Candida albicans [16]) | MIC (Candida albicans [17]) | MIC (Candida albicans [18]) | MIC (Candida albicans [19]) | MIC (Candida albicans [20]) | further results
CC(=O)N1CCN(c2ccc(OCC3COC(Cn4ccnc4)(c4ccc(Cl)cc4Cl)O3)cc2)CC1 (configuration not stated) [KETOCONAZOLE] | 8 µg/mL (≈ 15.1 µM) | 16 µg/mL (≈ 30.1 µM) | 64 µg/mL (≈ 120 µM) | > 64 µg/mL | 64 µg/mL (≈ 120 µM) | > 64 µg/mL | 0.125 µg/mL (≈ 0.235 µM) | > 64 µg/mL | > 64 µg/mL | 8 µg/mL (≈ 15.1 µM) | 16 µg/mL (≈ 30.1 µM) | > 64 µg/mL | > 64 µg/mL | > 64 µg/mL | > 64 µg/mL | > 64 µg/mL | > 64 µg/mL | > 64 µg/mL | > 64 µg/mL | > 64 µg/mL | MIC (Candida albicans [21]): > 64 µg/mL; Ratio (Candida albicans [22]): 256; MIC (Candida albicans [23]): 0.125 µg/mL (≈ 0.235 µM); MIC (Candida albicans [24]): 0.125 µg/mL (≈ 0.235 µM); MIC (Candida albicans [25]): 0.125 µg/mL (≈ 0.235 µM); MIC (Candida albicans [26]): 0.125 µg/mL (≈ 0.235 µM); MIC (Candida albicans [27]): 64 µg/mL (≈ 120 µM); MIC (Candida albicans [28]): > 64 µg/mL
C[C@@H]1[C@H](O)[C@@H](C)/C=C/C=C/C=C/C=C/C=C/C=C/C=C/[C@H](O[C@@H]2O[C@H](C)[C@@H](O)[C@H](N)[C@@H]2O)C[C@@H]2O[C@](O)(C[C@@H](O)C[C@@H](O)[C@H](O)CC[C@@H](O)C[C@@H](O)CC(=O)O[C@H]1C)C[C@H](O)[C@H]2C(=O)O [AMPHOTERICIN B] | 0.23 µg/mL (≈ 0.249 µM) | 0.46 µg/mL (≈ 0.498 µM) | 0.46 µg/mL (≈ 0.498 µM) | 0.93 µg/mL (≈ 1.01 µM) | 15 µg/mL (≈ 16.2 µM) | 30 µg/mL (≈ 32.5 µM) | 0.23 µg/mL (≈ 0.249 µM) | 0.46 µg/mL (≈ 0.498 µM) | 32 µg/mL (≈ 34.6 µM) | 0.46 µg/mL (≈ 0.498 µM) | 0.93 µg/mL (≈ 1.01 µM) | 0.46 µg/mL (≈ 0.498 µM) | 0.93 µg/mL (≈ 1.01 µM) | 16 µg/mL (≈ 17.3 µM) | 32 µg/mL (≈ 34.6 µM) | 16 µg/mL (≈ 17.3 µM) | 32 µg/mL (≈ 34.6 µM) | 0.46 µg/mL (≈ 0.498 µM) | 1.87 µg/mL (≈ 2.02 µM) | 1.87 µg/mL (≈ 2.02 µM) | MIC (Candida albicans [21]): 3.75 µg/mL (≈ 4.06 µM); MIC (Candida albicans [23]): 0.23 µg/mL (≈ 0.249 µM); MIC (Candida albicans [24]): 0.23 µg/mL (≈ 0.249 µM); MIC (Candida albicans [25]): 0.23 µg/mL (≈ 0.249 µM); MIC (Candida albicans [26]): 0.23 µg/mL (≈ 0.249 µM); MIC (Candida albicans [27]): 15 µg/mL (≈ 16.2 µM); MIC (Candida albicans [28]): 30 µg/mL (≈ 32.5 µM)
CC[C@H](C)C[C@H](C)CCCCCCCCC(=O)N[C@H]1C[C@@H](O)[C@@H](NCCN)NC(=O)[C@@H]2[C@@H](O)CCN2C(=O)[C@H]([C@H](O)CCN)NC(=O)[C@H]([C@H](O)[C@@H](O)c2ccc(O)cc2)NC(=O)[C@@H]2C[C@@H](O)CN2C(=O)[C@H]([C@@H](C)O)NC1=O [CASPOFUNGIN] | 0.2 µg/mL (≈ 0.183 µM) | 0.2 µg/mL (≈ 0.183 µM) | 0.2 µg/mL (≈ 0.183 µM) | 0.4 µg/mL (≈ 0.366 µM) | 100 µg/mL (≈ 91.5 µM) | > 100 µg/mL | 0.2 µg/mL (≈ 0.183 µM) | 0.2 µg/mL (≈ 0.183 µM) | > 100 µg/mL | 0.2 µg/mL (≈ 0.183 µM) | 0.4 µg/mL (≈ 0.366 µM) | 0.4 µg/mL (≈ 0.366 µM) | 0.4 µg/mL (≈ 0.366 µM) | 100 µg/mL (≈ 91.5 µM) | > 100 µg/mL | 100 µg/mL (≈ 91.5 µM) | > 100 µg/mL | 0.2 µg/mL (≈ 0.183 µM) | 0.4 µg/mL (≈ 0.366 µM) | 0.4 µg/mL (≈ 0.366 µM) | MIC (Candida albicans [21]): 0.2 µg/mL (≈ 0.183 µM); MIC (Candida albicans [23]): 0.2 µg/mL (≈ 0.183 µM); MIC (Candida albicans [24]): 0.2 µg/mL (≈ 0.183 µM); MIC (Candida albicans [25]): 0.2 µg/mL (≈ 0.183 µM); MIC (Candida albicans [26]): 0.2 µg/mL (≈ 0.183 µM); MIC (Candida albicans [27]): 100 µg/mL (≈ 91.5 µM); MIC (Candida albicans [28]): > 100 µg/mL
